Measured values reported in ChEMBL document CHEMBL3612066, “Design, Synthesis, and Biological Evaluation of Pyrazolo[1,5-a]pyridine-3-carboxamides as Novel Antitubercular Agents” (ACS Med Chem Lett, 2015).
Values after ≈ are worked out from the molar mass of the structure shown.

Columns and labels:
Format in all cases: functional
[1] = tested on: Mycobacterium tuberculosis; assay: Antitubercular activity against multidrug-resistant Mycobacterium tuberculosis UAlP163 after 7 days by autoluminescent assay; settings: UAlP163, 168 h
How it was run: (§1)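 Autoluminescent assay against MDR clinical isolates (3495, P71, 9804, 4768, P163). Bacterial growth was read as bioluminescence intensity with no added substrate. MIC values are means of two independent experiments.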

[2] = tested on: Mycobacterium tuberculosis; assay: Antitubercular activity against multidrug-resistant Mycobacterium tuberculosis UAl9804 after 7 days by autoluminescent assay; settings: UAl9804, 168 h; how it was run: as §1
[3] = tested on: Mycobacterium tuberculosis; assay: Antitubercular activity against multidrug-resistant Mycobacterium tuberculosis UAl4768 after 7 days by autoluminescent assay; settings: UAl4768, 168 h; how it was run: as §1
[4] = tested on: Mycobacterium tuberculosis; assay: Antitubercular activity against multidrug-resistant Mycobacterium tuberculosis UAl3495 after 7 days by autoluminescent assay; settings: UAl3495, 168 h; how it was run: as §1
[5] = tested on: Mycobacterium tuberculosis; assay: Antitubercular activity against multidrug-resistant Mycobacterium tuberculosis UAlP7 after 7 days by autoluminescent assay; settings: UAlP7, 168 h; how it was run: as §1

Structure (SMILES) | MIC [1] [µM] | MIC [2] [µM] | MIC [3] [µM] | MIC [4] [µM] | MIC [5] [µM]
Cc1ccn2nc(C)c(C(=O)NCc3ccc(N4CCC(c5ccc(OC(F)(F)F)cc5)CC4)cc3)c2c1 | < 0.383 | < 0.383 | < 0.383 | 1.91 (≈ 1 µg/mL) | < 0.383
COc1ccn2nc(C)c(C(=O)NCc3ccc(N4CCC(c5ccc(OC(F)(F)F)cc5)CC4)cc3)c2c1 | 0.0111 (≈ 0.00598 µg/mL) | < 0.0111 | 0.0111 (≈ 0.00598 µg/mL) | 0.0223 (≈ 0.012 µg/mL) | 0.0111 (≈ 0.00598 µg/mL)
Cc1nn2ccc(Cl)cc2c1C(=O)NCc1ccc(N2CCC(c3ccc(OC(F)(F)F)cc3)CC2)cc1 | < 0.184 | < 0.184 | < 0.184 | – | < 0.184
CCc1nn2ccc(Cl)cc2c1C(=O)NCc1ccc(N2CCC(c3ccc(OC(F)(F)F)cc3)CC2)cc1 | < 0.0359 | < 0.0359 | 0.0359 (≈ 0.02 µg/mL) | – | 0.0718 (≈ 0.04 µg/mL)
